Experiments:
[1] = target: T1, Serotonin 2 (5-HT2) receptor (Rattus norvegicus, UniProt P30994+P08909+P14842); test: Affinity towards [3H]- DOB -labeled 5-hydroxytryptamine 2 receptor sites in rat cortical homogenates
[2] = target: T1, Serotonin 2 (5-HT2) receptor; test: Affinity towards [3H]- ketanserin-labeled 5-hydroxytryptamine 2 receptor sites in rat cortical homogenates
How it was run: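 Label was 0.4 nM [3H]ketanserin, with 11 competitor concentrations run in triplicate and nonspecific binding defined by 1 μM cinanserin. Bound ligand was filtered onto glass fibre and counted by scintillation. IC50 came from nonlinear regression; Ki = IC50/(1+[D]/KD).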

Rattus norvegicus [3] = species: Rattus norvegicus; test: The number of responses made on the (R)(-)-DOB appropriate level, generation studies was calculated at dose 2.0 mg / kg; format: functional
How it was run: (§1)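 Male Sprague-Dawley rats (n = 6) were trained on a two-lever operant task for sweetened-milk reward to discriminate 0.2 mg/kg (R)-(-)-DOB-HCl ip from 1.0 mL/kg 0.9% saline, with a VI 15-s schedule and 15-min sessions. Test doses were given ip 15 min before a 2.5-min extinction session, in random order, to groups of 3-6 rats. Read-out was % drug-lever responses; fewer than five total responses counted as disrupted.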

Rattus norvegicus [4] = species: Rattus norvegicus; test: The number of responses made on the (R)(-)-DOB appropriate level, generation studies was calculated at dose 2.2 mg / kg; format: functional; how it was run: as §1
Rattus norvegicus [5] = species: Rattus norvegicus; test: The number of responses made on the (R)(-)-DOB appropriate level, generation studies was calculated at dose 0.7 mg / kg; format: functional; how it was run: as §1
Rattus norvegicus [6] = species: Rattus norvegicus; test: The number of responses made on the (R)(-)-DOB appropriate level, generation studies was calculated at dose 1.2 mg / kg; format: functional; how it was run: as §1
Rattus norvegicus [7] = species: Rattus norvegicus; test: The number of animals responding per number of animals receiving the drug(3/4) in the stimulus-generation studies, was calculated at dose 2.2 mg / kg; format: functional
How it was run: (§2)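 Male Sprague-Dawley rats were trained to discriminate 0.2 mg/kg ip training drug from saline (two levers, VI 15-s, milk reward). Test doses were given ip 15 min pre-session in random order to groups of 3–6. In the 2.5-min extinction session, rats making fewer than five total responses were counted as disrupted. N is animals responding over animals dosed.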

Rattus norvegicus [8] = species: Rattus norvegicus; test: The number of animals responding per number of animals receiving the drug (3/3)in the stimulus-generation studies, was calculated at dose 1.2 mg / kg; format: functional; how it was run: as §2
Rattus norvegicus [9] = species: Rattus norvegicus; test: The number of animals responding per number of animals receiving the drug (4/4)in the stimulus-generation studies, was calculated at dose 2.0 mg / kg; format: functional; how it was run: as §2
Rattus norvegicus [10] = species: Rattus norvegicus; test: The number of animals responding per number of animals receiving the drug (4/4)in the stimulus-generation studies, was calculated at dose 0.7 mg / kg; format: functional; how it was run: as §2
Rattus norvegicus [11] = species: Rattus norvegicus; test: The mean responses per minute during the 2.5 min extinction session in the stimulus-generation studies was calculated at dose 2.0 mg / kg; format: functional
How it was run: (§3)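 Rats were trained on a two-lever drug-versus-saline discrimination (0.2 mg/kg ip training dose, VI 15-s, food reward). Challenge doses were given ip 15 min before a 2.5-min extinction test, in random order, to groups of 3–6 rats, with at least three training sessions between tests. Response rate is responses per minute over the extinction session.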

Rattus norvegicus [12] = species: Rattus norvegicus; test: The mean responses per minute during the 2.5 min extinction session in the stimulus-generation studies was calculated at dose 2.2 mg / kg; format: functional; how it was run: as §3
Rattus norvegicus [13] = species: Rattus norvegicus; test: The mean responses per minute during the 2.5 min extinction session in the stimulus-generation studies was calculated at dose 0.7 mg / kg; format: functional; how it was run: as §3
Rattus norvegicus [14] = species: Rattus norvegicus; test: The mean responses per minute during the 2.5 min extinction session in the stimulus-generation studies was calculated at dose 1.2 mg / kg; format: functional; how it was run: as §3
Rattus norvegicus [15] = species: Rattus norvegicus; test: The number of responses made on the (R)(-)-DOB appropriate level, generation studies was calculated at dose 0.01 mg / kg; format: functional; how it was run: as §1
Rattus norvegicus [16] = species: Rattus norvegicus; test: The number of responses made on the (R)(-)-DOB appropriate level, generation studies was calculated at dose 0.03 mg / kg; format: functional; how it was run: as §1
Rattus norvegicus [17] = species: Rattus norvegicus; test: The number of responses made on the (R)(-)-DOB appropriate level, generation studies was calculated at dose 0.05 mg / kg; format: functional; how it was run: as §1
Rattus norvegicus [18] = species: Rattus norvegicus; test: The number of responses made on the (R)(-)-DOB appropriate level, generation studies was calculated at dose 0.10 mg / kg; format: functional; conditions: dose 0.1 mg / kg; how it was run: as §1
Rattus norvegicus [19] = species: Rattus norvegicus; test: The number of responses made on the (R)(-)-DOB appropriate level, generation studies was calculated at dose 0.20 mg / kg; format: functional; conditions: dose 0.2 mg / kg; how it was run: as §1
Rattus norvegicus [20] = species: Rattus norvegicus; test: The number of animals responding per number of animals receiving the drug(4/4)in the stimulus-generation studies was calculated at dose 0.10 mg / kg; format: functional; conditions: dose 0.1 mg / kg; how it was run: as §1
Rattus norvegicus [21] = species: Rattus norvegicus; test: The number of animals responding per number of animals receiving the drug(5/5) in the stimulus-generation studies was calculated at dose 0.03 mg / kg; format: functional; how it was run: as §1
Rattus norvegicus [22] = species: Rattus norvegicus; test: The number of animals responding per number of animals receiving the drug(4/4) in the stimulus-generation studies was calculated at dose 0.01 mg / kg; format: functional; how it was run: as §2
Rattus norvegicus [23] = species: Rattus norvegicus; test: The number of animals responding per number of animals receiving the drug (4/4)in the stimulus-generation studies was calculated at dose 0.20 mg / kg; format: functional; conditions: dose 0.2 mg / kg; how it was run: as §2
Rattus norvegicus [24] = species: Rattus norvegicus; test: The number of animals responding per number of animals receiving the drug (5/5)in the stimulus-generation studies was calculated at dose 0.05 mg / kg; format: functional; how it was run: as §2
Rattus norvegicus [25] = species: Rattus norvegicus; test: The mean responses per minute during the 2.5 min extinction session in the stimulus-generation studies was calculated at dose 0.01 mg / kg; format: functional; how it was run: as §3
Rattus norvegicus [26] = species: Rattus norvegicus; test: The mean responses per minute during the 2.5 min extinction session in the stimulus-generation studies was calculated at dose 0.03 mg / kg; format: functional; how it was run: as §3
Rattus norvegicus [27] = species: Rattus norvegicus; test: The mean responses per minute during the 2.5 min extinction session in the stimulus-generation studies was calculated at dose 0.05 mg / kg; format: functional; how it was run: as §3
Rattus norvegicus [28] = species: Rattus norvegicus; test: The mean responses per minute during the 2.5 min extinction session in the stimulus-generation studies was calculated at dose 0.10 mg / kg; format: functional; conditions: dose 0.1 mg / kg; how it was run: as §3
Rattus norvegicus [29] = species: Rattus norvegicus; test: The mean responses per minute during the 2.5 min extinction session in the stimulus-generation studies was calculated at dose 0.20 mg / kg; format: functional; conditions: dose 0.2 mg / kg; how it was run: as §3
Rattus norvegicus [30] = species: Rattus norvegicus; test: 1 The compound was tested for effective dose ( ED 50) against stimulus generation with rats trained to discriminate (R) (-)-DOB from saline.; format: functional
How it was run: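 Male Sprague-Dawley rats (n = 6) on a two-lever operant task for sweetened milk, VI 15-s schedule. Trained to discriminate 0.2 mg/kg ip training drug from 1.0 mL/kg 0.9% saline, 15 min pre-session. Test doses were given ip in random order to groups of 3–6, with 15-min pretreatment and a 2.5-min extinction session. ED50 was calculated from dose-response data.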

For COc1cc(CC(C)[N+](C)(C)C)c(OC)cc1Br.[I-] (stereo not given), which Ki [1] is on record?
The Ki was 8.25 µM.

And the Ki [2]?
Its Ki is > 25 µM.

What about the Responding (Rattus norvegicus [3]) of the same compound?
Its Responding is 38%.

And the Responding (Rattus norvegicus [4])?
Its Responding is 3%.

What about the Responding (Rattus norvegicus [5]) of the same compound?
Its Responding is 3%.

What about the Responding (Rattus norvegicus [6]) of the same compound?
Its Responding is 9%.

What about the “No. of animals responding/animals receiving drug” value (Rattus norvegicus [7]) of the same compound?
The value was 3.

What about the “No. of animals responding/animals receiving drug” value (Rattus norvegicus [8]) of the same compound?
Its value is 3.

What about the “No. of animals responding/animals receiving drug” value (Rattus norvegicus [9]) of the same compound?
The value was 4.

What about the “No. of animals responding/animals receiving drug” value (Rattus norvegicus [10]) of the same compound?
The value was 4.

And the Response rate (Rattus norvegicus [11])?
Its Response rate is 7.3.

And the Response rate (Rattus norvegicus [12])?
The Response rate was 3.7.

What about the Response rate (Rattus norvegicus [13]) of the same compound?
The Response rate was 16.2.

And the Response rate (Rattus norvegicus [14])?
Its Response rate is 11.9.

How did the Responding (Rattus norvegicus [15]) turn out when COc1cc(C[C@@H](C)N)c(OC)cc1Br was run?
The Responding was 5%.

What about the Responding (Rattus norvegicus [16]) of the same compound?
Its Responding is 21%.

And the Responding (Rattus norvegicus [17])?
The Responding was 58%.

And the Responding (Rattus norvegicus [18])?
The Responding was 64%.

What about the Responding (Rattus norvegicus [19]) of the same compound?
The Responding was 98%.

And the “No. of animals responding/animals receiving drug” value (Rattus norvegicus [20])?
Its value is 4.

What about the “No. of animals responding/animals receiving drug” value (Rattus norvegicus [21]) of the same compound?
Its value is 5.

And the “No. of animals responding/animals receiving drug” value (Rattus norvegicus [22])?
The value was 4.

And the “No. of animals responding/animals receiving drug” value (Rattus norvegicus [23])?
The value was 4.

What about the “No. of animals responding/animals receiving drug” value (Rattus norvegicus [24]) of the same compound?
Its value is 5.

And the Response rate (Rattus norvegicus [25])?
The Response rate was 12.5.

What about the Response rate (Rattus norvegicus [26]) of the same compound?
Its Response rate is 11.8.

What about the Response rate (Rattus norvegicus [27]) of the same compound?
Its Response rate is 12.

What about the Response rate (Rattus norvegicus [28]) of the same compound?
The Response rate was 10.8.

And the Response rate (Rattus norvegicus [29])?
The Response rate was 12.3.

And the ED50 (Rattus norvegicus [30])?
Its ED50 is 0.05 mg/kg.
